Measured values: ChEMBL document CHEMBL3351281, “1,3,4-Oxadiazole-containing histone deacetylase inhibitors: anticancer activities in cancer cells” (J Med Chem, 2014)
Activity calls are given as the source filed them. The calls are words filed in the database; no cut-off is given here.

Assays:
[1] = target: Histone deacetylase 1 (Homo sapiens, UniProt Q13547); assay: Inhibition of human recombinant HDAC1 using histone H3 substrate pre-incubated at room temperature for 15 mins before substrate addition by fluorimetric assay
[2] = target: Histone deacetylase 4 (Homo sapiens, UniProt P56524); assay: Inhibition of human recombinant HDAC4 using non-histone trifluoroacetyl lysine substrate pre-incubated at room temperature for 15 mins before substrate addition by fluorimetric assay
[3] = target: T1, Protein deacetylase HDAC6 (Homo sapiens, UniProt Q9UBN7); assay: Inhibition of human recombinant HDAC6 pre-incubated at room temperature for 15 min before substrate addition by fluorimetric assay
T1 sequence (Q9UBN7 whole entry): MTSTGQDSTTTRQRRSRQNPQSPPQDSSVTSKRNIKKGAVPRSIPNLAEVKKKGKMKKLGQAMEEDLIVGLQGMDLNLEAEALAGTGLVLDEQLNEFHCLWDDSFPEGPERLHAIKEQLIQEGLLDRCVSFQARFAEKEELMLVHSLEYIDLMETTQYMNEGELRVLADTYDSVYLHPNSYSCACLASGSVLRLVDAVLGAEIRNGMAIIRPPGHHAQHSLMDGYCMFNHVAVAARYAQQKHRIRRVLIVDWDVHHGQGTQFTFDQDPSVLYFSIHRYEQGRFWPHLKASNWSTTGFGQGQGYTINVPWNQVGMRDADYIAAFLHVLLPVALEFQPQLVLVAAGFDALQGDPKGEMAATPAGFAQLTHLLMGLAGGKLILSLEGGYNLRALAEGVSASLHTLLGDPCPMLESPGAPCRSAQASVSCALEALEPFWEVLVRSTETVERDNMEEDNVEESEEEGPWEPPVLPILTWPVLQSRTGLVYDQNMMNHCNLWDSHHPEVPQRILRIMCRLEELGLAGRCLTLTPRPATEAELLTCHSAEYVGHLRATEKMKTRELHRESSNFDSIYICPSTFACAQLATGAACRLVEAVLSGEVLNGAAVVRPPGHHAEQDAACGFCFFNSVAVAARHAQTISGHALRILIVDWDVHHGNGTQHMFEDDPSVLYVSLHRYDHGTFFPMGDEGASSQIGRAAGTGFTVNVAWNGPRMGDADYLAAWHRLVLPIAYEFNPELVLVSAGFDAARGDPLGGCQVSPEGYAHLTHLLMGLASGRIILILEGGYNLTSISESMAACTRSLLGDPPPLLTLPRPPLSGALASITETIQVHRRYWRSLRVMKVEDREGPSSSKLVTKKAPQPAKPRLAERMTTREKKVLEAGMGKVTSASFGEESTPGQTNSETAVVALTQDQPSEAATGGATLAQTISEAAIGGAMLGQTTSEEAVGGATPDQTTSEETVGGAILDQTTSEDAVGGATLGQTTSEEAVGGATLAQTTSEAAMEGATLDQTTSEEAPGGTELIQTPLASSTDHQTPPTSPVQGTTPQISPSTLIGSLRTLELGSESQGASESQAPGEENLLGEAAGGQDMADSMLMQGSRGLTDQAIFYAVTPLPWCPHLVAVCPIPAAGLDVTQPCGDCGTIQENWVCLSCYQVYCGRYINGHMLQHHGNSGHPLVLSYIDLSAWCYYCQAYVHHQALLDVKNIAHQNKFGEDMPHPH

[4] = system: U-937; assay: Induction of granulocytic differentiation in human U937 cells assessed as increase in CD11c expression at 5 uM after 48 hrs by FACS method; format: functional
Summary of the method: (§1)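 Granulocytic differentiation in U937 cells at 0.1, 1, 5, 10 and 25 μM for 24 and 48 h, with reference drugs at 5 μM as positive controls. Read-out was the percentage of CD11c-positive, propidium iodide-negative cells.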

[5] = Antiproliferative activity against human SANTO cells after 48 hrs by MTT assay; format: functional, cell-based
Summary of the method: (§2)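 Solid tumour cells grown in RPMI with 10% fetal calf serum and penicillin. Exponentially growing cells seeded in sextuplicate in 96-well plates (3 × 10³ cells/well), treated 24 h later at 1 to 50 μM for 48 h. Viability read by MTT.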

[6] = Antiproliferative activity against human U937 cells after 48 hrs by Cell Titer GLo Assay; format: functional, cell-based; details: U-937, 48 h
Summary of the method: (§3)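 AML cells grown in RPMI with 10% fetal calf serum, antibiotics, amphotericin-B, 10 mM HEPES and 2 mM glutamine, kept at 200 000 cells/mL. Exponentially growing cells seeded in duplicate in 6-well plates (2 × 10⁵ cells/well), treated 24 h later at 1 to 50 μM for 48 h. Viability by Cell Titer GLo.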

[7] = system: U2OS; assay: Antiproliferative activity against human U2OS cells after 48 hrs by MTT assay; format: functional, cell-based; summary of the method: as §2
[8] = system: U-937; assay: Induction of granulocytic differentiation in human U937 cells assessed as increase in CD11c expression after 48 hrs by FACS method; format: functional, cell-based; summary of the method: as §1
[9] = system: U-937; details: Homo sapiens, at 2.5 µM
[10] = system: A549; assay: Antiproliferative activity against human A549 cells after 48 hrs by MTT assay; format: functional, cell-based; details: A549, 48 h; summary of the method: as §2
[11] = system: U-937; assay: Induction of apoptosis in human U937 cells assessed as accumulation at pre-G1 phase after 48 hrs by propidium iodide staining based FACS method; format: functional, cell-based
Summary of the method: (§4)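 U937 cells exposed to 0.1, 1, 5, 10 and 25 μM for 24 and 48 h. Reference drugs at 5 μM served as positive controls. Apoptosis taken as the percentage of cells in the pre-G1 peak.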

[12] = system: MDA-MB-468; assay: Antiproliferative activity against human MDA-MB-468 cells after 48 hrs by MTT assay; format: functional, cell-based; details: MDA-MB-468, 48 h; summary of the method: as §2
[13] = Antiproliferative activity against human KG1 cells after 48 hrs by Cell Titer GLo Assay; format: functional, cell-based; details: KG-1, 48 h; summary of the method: as §3
[14] = system: HEL; assay: Antiproliferative activity against human HEL cells after 48 hrs by Cell Titer GLo Assay; format: functional, cell-based; summary of the method: as §3
[15] = Antiproliferative activity against human HL60 cells after 48 hrs by Cell Titer GLo Assay; format: functional, cell-based; details: HL-60, 48 h; summary of the method: as §3
[16] = system: HCC1937; assay: Antiproliferative activity against human HCC1937 cells after 48 hrs by MTT assay; format: functional, cell-based; details: HCC1937, 48 h; summary of the method: as §2
[17] = system: M14; assay: Antiproliferative activity against human M14 cells after 48 hrs by MTT assay; format: functional, cell-based; details: M14, 48 h; summary of the method: as §2
[18] = system: SW-620; assay: Antiproliferative activity against human SW620 cells after 48 hrs by MTT assay; format: functional, cell-based; details: SW-620, 48 h; summary of the method: as §2
[19] = Antiproliferative activity against human HCT116 cells after 48 hrs by MTT assay; format: functional, cell-based; details: HCT-116, 48 h; summary of the method: as §2
[20] = system: U-937; assay: Induction of apoptosis in human U937 cells assessed as accumulation at pre-G1 phase at 25 uM after 48 hrs by propidium iodide staining based FACS method; format: functional; summary of the method: as §4
[21] = system: U-937; assay: Induction of apoptosis in human U937 cells assessed as accumulation at pre-G1 phase at 5 uM after 48 hrs by propidium iodide staining based FACS method; format: functional; summary of the method: as §4
[22] = system: MOLM-13; assay: Antiproliferative activity against human MOLM13 cells after 48 hrs by Cell Titer GLo Assay; format: functional, cell-based; details: MOLM-13, 48 h; summary of the method: as §3
[23] = cells; format: functional; details: Homo sapiens, U-937, 24 h
[24] = system: U-937; assay: Induction of cell cycle arrest in human U937 cells assessed as accumulation at S phase at 1 uM after 48 hrs by propidium iodide staining based FACS method; format: functional
Summary of the method: (§5)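 U937 cells treated at 0.1, 1, 5, 10 and 25 μM for 24 and 48 h, with reference drugs at 5 μM as positive controls. Cell-cycle distribution measured, with accumulation in S phase scored.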

[25] = system: U-937; assay: Induction of cell cycle arrest in human U937 cells assessed as accumulation at S phase at 0.1 to 25 uM after 48 hrs by propidium iodide staining based FACS method; format: functional; summary of the method: as §5
[26] = system: U-937; assay: Induction of cell cycle arrest in human U937 cells assessed as accumulation at S phase at 5 uM after 48 hrs by propidium iodide staining based FACS method; format: functional; summary of the method: as §5

Chain of Histone deacetylase 1 (Q13547 whole entry): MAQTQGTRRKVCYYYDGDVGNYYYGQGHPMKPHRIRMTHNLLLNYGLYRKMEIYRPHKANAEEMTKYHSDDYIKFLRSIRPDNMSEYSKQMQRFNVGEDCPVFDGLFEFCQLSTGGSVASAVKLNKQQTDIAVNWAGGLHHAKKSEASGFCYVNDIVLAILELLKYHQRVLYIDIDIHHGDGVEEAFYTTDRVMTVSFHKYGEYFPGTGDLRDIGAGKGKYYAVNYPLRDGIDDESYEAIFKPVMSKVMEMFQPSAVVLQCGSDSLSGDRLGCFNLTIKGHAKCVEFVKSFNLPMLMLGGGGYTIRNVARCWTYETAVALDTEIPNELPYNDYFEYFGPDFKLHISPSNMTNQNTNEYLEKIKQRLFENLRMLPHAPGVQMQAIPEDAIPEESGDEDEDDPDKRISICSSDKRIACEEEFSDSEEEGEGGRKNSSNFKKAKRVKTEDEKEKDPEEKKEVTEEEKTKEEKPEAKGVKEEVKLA
Chain of Histone deacetylase 4 (P56524 whole entry): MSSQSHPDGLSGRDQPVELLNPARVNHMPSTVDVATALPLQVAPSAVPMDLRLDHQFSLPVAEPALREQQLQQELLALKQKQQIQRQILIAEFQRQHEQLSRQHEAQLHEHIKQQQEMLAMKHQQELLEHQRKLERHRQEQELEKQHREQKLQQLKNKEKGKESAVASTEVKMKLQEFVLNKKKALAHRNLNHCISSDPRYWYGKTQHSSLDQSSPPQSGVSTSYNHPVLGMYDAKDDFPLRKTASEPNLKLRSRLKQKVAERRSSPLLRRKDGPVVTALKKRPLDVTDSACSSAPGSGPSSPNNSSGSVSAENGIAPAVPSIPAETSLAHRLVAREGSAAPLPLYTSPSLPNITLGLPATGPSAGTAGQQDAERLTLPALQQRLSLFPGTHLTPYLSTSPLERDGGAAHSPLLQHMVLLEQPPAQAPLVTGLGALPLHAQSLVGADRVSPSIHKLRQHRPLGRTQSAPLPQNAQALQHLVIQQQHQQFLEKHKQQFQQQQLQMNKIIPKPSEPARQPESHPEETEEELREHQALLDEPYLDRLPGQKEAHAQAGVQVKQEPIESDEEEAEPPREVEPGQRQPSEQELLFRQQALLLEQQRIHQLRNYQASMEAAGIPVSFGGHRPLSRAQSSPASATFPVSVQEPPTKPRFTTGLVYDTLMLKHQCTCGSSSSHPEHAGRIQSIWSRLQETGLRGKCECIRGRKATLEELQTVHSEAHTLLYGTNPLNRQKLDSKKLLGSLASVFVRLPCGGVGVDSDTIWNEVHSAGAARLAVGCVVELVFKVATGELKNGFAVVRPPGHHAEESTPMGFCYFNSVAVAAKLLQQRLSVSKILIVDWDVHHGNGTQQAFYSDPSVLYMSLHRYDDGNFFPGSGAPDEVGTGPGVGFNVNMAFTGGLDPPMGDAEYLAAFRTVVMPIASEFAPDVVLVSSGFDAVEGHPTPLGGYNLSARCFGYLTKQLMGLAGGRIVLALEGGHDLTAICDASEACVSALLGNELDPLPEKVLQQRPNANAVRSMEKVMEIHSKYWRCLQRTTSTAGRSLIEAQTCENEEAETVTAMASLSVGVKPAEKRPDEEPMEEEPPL

Work on `O=C(NO)c1ccc(-c2nnc(Cc3cccc4ccccc34)o2)cc1` yielded an IC50 [1] of 9.9 µM, an IC50 [2] greater than 20 µM and an IC50 [3] of 4.1 µM.

With `Nc1ccccc1NC(=O)/C=C/c1ccc(-c2nnc(Cc3ccc4ccccc4c3)o2)cc1` the IC50 [1] was 2.4 µM, the IC50 [2] was greater than 20 µM and the IC50 [3] was greater than 20 µM.

In the case of `Nc1ccccc1NC(=O)/C=C/c1ccc(-c2nnc(Cc3c[nH]c4ccccc34)o2)cc1`, the IC50 [1] is reported as 1.5 µM, the IC50 [2] is reported as greater than 20 µM and the IC50 [3] is reported as greater than 20 µM.

Compound `Nc1ccccc1NC(=O)c1ccc(CNC(=O)OCc2cccnc2)cc1` [ENTINOSTAT] has an Activity [4] of 47%.

Compound `O=C(/C=C/c1ccc(Cc2nnc(Cc3cccc4ccccc34)o2)cc1)NO` has an IC50 [5] of 24 µM, an IC50 [1] of 0.2 µM and an IC50 [6] of 7.8 µM. The IC50 [7] was 50 µM, the Activity [8] was “Dose-dependent effect” and the inhibition [9] was “Active”. The IC50 [10] was 29.5 µM, the Activity [11] was “Dose-dependent effect” and the IC50 [2] was greater than 20 µM. For the same compound, the IC50 [12] was 18.4 µM, the IC50 [13] was 2.6 µM and the IC50 [14] was 4.1 µM. The IC50 [15] was 6 µM, the IC50 [3] was 0.03 µM and the IC50 [16] was 33.6 µM. The IC50 [17] was 45 µM, the IC50 [18] was 5.1 µM and the IC50 [19] was 21.3 µM. The Activity [20] was 74%, the Activity [21] was 58% and the IC50 [22] was 2.2 µM.

`Nc1ccccc1NC(=O)c1ccc(Cc2nnc(Cc3cccc4ccccc34)o2)cc1` showed an IC50 [5] of 17.4 µM, an IC50 [1] of 0.2 µM and an IC50 [6] of 1.8 µM. The IC50 [7] was 20.4 µM, the Activity [8] was “Dose-dependent effect” and the Activity [4] was 45%. For the same compound, the IC50 [10] was 23.6 µM, the Activity [11] was “Dose-dependent effect” and the IC50 [2] was greater than 20 µM. For the same compound, the IC50 [12] was 19.6 µM, the IC50 [13] was 1.8 µM and the IC50 [14] was 2 µM. It also gave an inhibition at 2.5 µM [23] of 75%, an IC50 [15] of 2.8 µM and an IC50 [3] of 8.9 µM. It also gave an IC50 [16] of 29.8 µM, an IC50 [17] of 43.3 µM and an IC50 [18] of 6.7 µM. For the same compound, the IC50 [19] was 24.7 µM, the Activity [24] was “Active” and the Activity [25] was “Active”. For the same compound, the IC50 [22] was 1.6 µM.

In the case of `O=C(NO)c1ccc(Cc2nnc(Cc3cccc4ccccc34)o2)cc1`, the IC50 [1] is reported as 0.2 µM, the Activity [11] is reported as “Dose-dependent effect” and the IC50 [2] is reported as 7.8 µM. The IC50 [3] was 1.2 µM and the Activity [25] was “Active”.

With `O=C(/C=C/c1ccc(-c2nnc(Cc3c[nH]c4ccccc34)o2)cc1)NO` the IC50 [1] was 0.6 µM, the IC50 [2] was 15.2 µM and the IC50 [3] was 0.03 µM.

With `Nc1ccccc1NC(=O)/C=C/c1ccc(-c2nnc(Cc3cccc4ccccc34)o2)cc1` the IC50 [1] was 1 µM, the Activity [8] was “Dose-dependent effect” and the IC50 [2] was greater than 20 µM. For the same compound, the IC50 [3] was greater than 20 µM.

In the case of `O=C(CCCCCCC(=O)Nc1ccccc1)NO` [VORINOSTAT], the Activity [26] is reported as “Active” and the Activity [21] is reported as 48%.

In the case of `O=C(/C=C/c1ccc(-c2nnc(Cc3cccc4ccccc34)o2)cc1)NO`, the IC50 [1] is reported as 0.8 µM, the IC50 [2] is reported as greater than 20 µM and the IC50 [3] is reported as 0.06 µM.

Compound `Nc1ccccc1NC(=O)/C=C/c1ccc(Cc2nnc(Cc3cccc4ccccc34)o2)cc1` has an IC50 [1] of 4.1 µM, an IC50 [2] greater than 20 µM and an IC50 [3] greater than 20 µM.

With `Nc1ccccc1NC(=O)c1ccc(-c2nnc(Cc3cccc4ccccc34)o2)cc1` the IC50 [1] was 0.3 µM, the Activity [8] was “Dose-dependent effect” and the IC50 [2] was greater than 20 µM. It also gave an IC50 [3] of 16.1 µM.
